# From ChEMBL document CHEMBL3351780, “Novel hybrids of metronidazole and quinolones: synthesis, bioactive evaluation, cytotoxicity, preliminary antimicrobial mechanism and effect of metal ions on their transportation by human serum albumin” (Eur J Med Chem, 2014)
# Tests used:
# [1] = tested on: Pichia norvegensis; test: Antifungal activity against Candida mycoderma after 24 hrs by microbroth dilution method; format: functional
# [2] = tested on: Staphylococcus aureus; test: Antibacterial activity against methicillin-resistant Staphylococcus aureus N315 by two-fold serial dilution method; format: functional
# Outline: (§1)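 MIC read as the lowest concentration giving complete growth inhibition. Two-fold serial dilutions were made in 96-well plates following NCCLS, giving a series down to 0.5 µg/mL (…32, 16, 8, 4, 2, 1, 0.5). Plates were inoculated and incubated at 37 °C for 24 h. A DMSO-with-inoculum control without drug was included. Growth was monitored visually and spectrophotometrically, in triplicate.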
# [3] = Antibacterial activity against Eberthella typhosa by two-fold serial dilution method; format: functional; outline: as §1
# [4] = tested on: Candida albicans; test: Antifungal activity against Candida albicans ATCC 76615 after 24 hrs by microbroth dilution method; format: functional; settings: ATCC 76615, 24 h
# Outline: (§2)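 Spore suspension prepared in sterile distilled water from one-day-old cultures on Sabouraud agar, final 1-5 x 10^3 spores/mL. Compounds were serially diluted in RPMI 1640 to give eleven dilutions. Incubation at 35 °C for 24 h. Growth read visually and spectrophotometrically, in triplicate. MIC is the lowest concentration with complete inhibition.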
# [5] = tested on: Bacillus spizizenii; test: Antibacterial activity against Bacillus subtilis ATCC 6633 by two-fold serial dilution method; format: functional
# Outline: (§3)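 Standard two-fold serial dilution in 96-well microtest plates following NCCLS. Top dilutions printed as 32, 16, 8, 4, 2, 1, 0.5 ug/mL. Wells inoculated and held at 37 °C for 24 h. Growth judged visually and by spectrophotometer, in triplicate. MIC is the lowest concentration giving complete growth inhibition.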
# [6] = tested on: Micrococcus luteus; test: Antibacterial activity against Micrococcus luteus by two-fold serial dilution method; format: functional; outline: as §3
# [7] = tested on: Escherichia coli; test: Antibacterial activity against Escherichia coli DH52 by two-fold serial dilution method; format: functional; outline: as §3
# [8] = tested on: Staphylococcus aureus; test: Antibacterial activity against Staphylococcus aureus ATCC 25923 by two-fold serial dilution method; format: functional; outline: as §3
# [9] = tested on: Pseudomonas aeruginosa; test: Antibacterial activity against Pseudomonas aeruginosa by two-fold serial dilution method; format: functional; outline: as §3
# [10] = tested on: Saccharomyces cerevisiae; test: Antifungal activity against Saccharomyces cerevisiae after 24 hrs by microbroth dilution method; format: functional; outline: as §2
# [11] = tested on: Streptococcus pneumoniae; test: Antibacterial activity against Streptococcus pneumoniae by two-fold serial dilution method; format: functional; outline: as §3
# [12] = tested on: Cyberlindnera jadinii; test: Antifungal activity against Candida utilis after 24 hrs by microbroth dilution method; format: functional; settings: Williopsis jadinii; outline: as §2
# [13] = Cytotoxicity against human A549 cells assessed as cell viability at 256 ug/ml after 24 hrs by CCK-8 assay; format: cell-based; settings: read-out: Activity
# Outline: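 A549 cells were plated and allowed to attach for 24 h, then medium with the compound was added. The compound came from DMSO stocks diluted in medium to 8, 16, 32, 64, 128 and 256 µg/mL. Cells were kept at 37 °C in 5% CO2. Viability was read by CCK-8 absorbance at 450 nm against a drug-free control, three replicates.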
# [14] = tested on: Shigella dysenteriae; test: Antibacterial activity against Shigella dysenteriae by two-fold serial dilution method; format: functional; outline: as §1
# [15] = molecular target: T1, Albumin (Homo sapiens, UniProt P02768); test: Binding affinity to human serum albumin by fluorescence spectrophotometry; format: ADME; settings: isolated protein
# T1 sequence (P02768 whole entry): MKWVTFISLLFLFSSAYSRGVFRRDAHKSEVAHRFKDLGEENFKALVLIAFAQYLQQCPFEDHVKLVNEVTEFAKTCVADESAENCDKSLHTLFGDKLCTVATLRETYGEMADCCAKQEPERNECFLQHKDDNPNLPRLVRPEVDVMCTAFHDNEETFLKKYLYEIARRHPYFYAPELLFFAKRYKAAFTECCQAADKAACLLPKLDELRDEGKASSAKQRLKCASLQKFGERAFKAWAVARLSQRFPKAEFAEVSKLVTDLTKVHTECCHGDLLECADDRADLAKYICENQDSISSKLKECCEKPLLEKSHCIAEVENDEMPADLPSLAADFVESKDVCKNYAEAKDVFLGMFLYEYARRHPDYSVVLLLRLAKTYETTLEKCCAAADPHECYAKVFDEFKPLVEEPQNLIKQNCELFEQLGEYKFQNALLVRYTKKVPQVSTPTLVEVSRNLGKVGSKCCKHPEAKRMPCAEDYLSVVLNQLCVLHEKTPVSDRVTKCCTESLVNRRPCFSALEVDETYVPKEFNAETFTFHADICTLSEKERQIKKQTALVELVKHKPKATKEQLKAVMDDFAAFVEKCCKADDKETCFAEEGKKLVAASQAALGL
# Outline: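 HSA dissolved in Tris-HCl buffer (0.05 M Tris, 0.15 M NaCl, pH 7.4). Fluorescence emission scanned 300-450 nm at 298 K with excitation at 295 nm, 2.5 nm slits and 1.0 cm quartz cells.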
# [16] = Cytotoxicity against human LO2 cells assessed as inhibition of cell viability at 16 ug/ml after 24 hrs by MTT assay; format: cell-based, L02; settings: read-out: INH
# Outline: (§4)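 LO2 hepatocytes were plated and left to attach for 24 h. DMSO stocks were diluted in medium and added, and cells were cultured for 24 h at 37 °C in humidified 5% CO2. MTT absorbance read at 490 nm. Three parallels. Inhibition computed as percent reduction of viable cells against drug-free control.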
# [17] = tested on: Calf thymus DNA; test: Binding affinity to calf thymus DNA by UV-vis spectroscopy; format: nucleic-acid assay; settings: Bos taurus
# Outline: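 Calf thymus DNA held at a fixed concentration and titrated with increasing amounts of the compound. UV-vis absorption spectra were recorded at room temperature in 1.0 cm quartz cells, following the DNA band at 260 nm.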
# [18] = Cytotoxicity against human LO2 cells assessed as inhibition of cell viability at 128 ug/ml after 24 hrs by MTT assay; format: cell-based, L02; settings: read-out: INH
# Outline: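 Human hepatocyte LO2 cells were plated, attached for 24 h, then exposed to the compound diluted in medium from DMSO stock, at 37 °C in 5% CO2. Viability was read by MTT at 490 nm. Inhibition was calculated as the percent reduction of viable cells versus a drug-free control, mean of three parallels.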
# [19] = molecular target: T1, Albumin; test: Drug transport index, ratio of Kb to K0 for human serum albumin by fluorescence spectrophotometry in presence of […]; format: ADME
# Outline: (§5)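 HSA in Tris-HCl (0.05 M Tris, 0.15 M NaCl, pH 7.4) with compound, in the presence of CaCl2, KCl, MgCl2 or NiCl2. Fluorescence was excited at 295 nm and emission recorded from 300 to 450 nm at 298 K, with 2.5 nm slits. Binding constants with the metal ion (Kb) and without it (K0) were expressed as Kb/K0.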
# [20] = molecular target: T1, Albumin; test: Binding affinity to human serum albumin by fluorescence spectrophotometry in presence of Mg2+; format: ADME; settings: isolated protein
# Outline: (§6)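 HSA-compound fluorescence measured in Tris-HCl (0.05 M Tris, 0.15 M NaCl, pH 7.4) with added metal chloride (CaCl2, KCl, MgCl2 or NiCl2). Excitation 295 nm, emission 300-450 nm, 298 K, 2.5 nm slits. The metal-ion effect is expressed as the ratio Kb/K0.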
# [21] = Octanol-water partition co-efficient, log P of the compound by shake flask method; format: physicochemical
# [22] = molecular target: T1, Albumin; test: Drug transport index, ratio of Kb to K0 for human serum albumin by fluorescence spectrophotometry in presence of Mg2+; format: ADME; outline: as §5
# [23] = Cytotoxicity against human LO2 cells assessed as inhibition of cell viability at 32 ug/ml after 24 hrs by MTT assay; format: cell-based, L02; settings: read-out: INH; outline: as §4
# [24] = Cytotoxicity against human LO2 cells assessed as inhibition of cell viability at 64 ug/ml after 24 hrs by MTT assay; format: cell-based, L02; settings: read-out: INH; outline: as §4
# [25] = molecular target: T1, Albumin; test: Drug transport index, ratio of Kb to K0 for human serum albumin by fluorescence spectrophotometry in presence of Ni2+; format: ADME; outline: as §5
# [26] = Cytotoxicity against human LO2 cells assessed as inhibition of cell viability at 8 ug/ml after 24 hrs by MTT assay; format: cell-based, L02; settings: read-out: INH; outline: as §4
# [27] = molecular target: T1, Albumin; test: Binding affinity to human serum albumin by fluorescence spectrophotometry in presence of K+; format: ADME; settings: isolated protein; outline: as §6
# [28] = molecular target: T1, Albumin; test: Drug transport index, ratio of Kb to K0 for human serum albumin by fluorescence spectrophotometry in presence of Ca2+; format: ADME; outline: as §5
# [29] = Dissociation constant, pKa of the compound by UV-spectroscopy; format: physicochemical
# Outline: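 DMSO stock at 4.0 × 10^-3 mol/L added to 2 mL of buffer, then shaken 10 min at room temperature. Buffers were acetate (pH 4.0–5.0), MES (5.5–6.5), HEPES (7.0–8.0) and CHES (8.5–9.4), each from 500 mM stocks. Scans ran 210–400 nm and were normalized. Absolute differences from the acid spectrum were summed at 244 and 308 nm, plotted against pH and fitted to obtain pKa.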
# [30] = Aqueous solubility of the compound by UV-spectrophotometry; format: physicochemical
# [31] = molecular target: T1, Albumin; test: Binding affinity to human serum albumin by fluorescence spectrophotometry in presence of Ca2+; format: ADME; settings: isolated protein; outline: as §6
# [32] = molecular target: T1, Albumin; test: Binding affinity to human serum albumin by fluorescence spectrophotometry in presence of Ni2+; format: ADME; settings: isolated protein; outline: as §6
# [33] = tested on: Aspergillus flavus; test: Antifungal activity against Aspergillus flavus ATCC 96918 after 24 hrs by microbroth dilution method
Structure (SMILES),MIC [1] [µg/mL],MIC [2] [µg/mL],MIC [3] [µg/mL],MIC [4] [µg/mL],MIC [5] [µg/mL],MIC [6] [µg/mL],MIC [7] [µg/mL],MIC [8] [µg/mL],MIC [9] [µg/mL],MIC [10] [µg/mL],MIC [11] [µg/mL],MIC [12] [µg/mL],"viability at 24 h, 256 ug/ml [13] [%]",MIC [14] [µg/mL],logP [21],pKa [29],solubility [30] [µg/mL],also measured
Cc1ccc2c(c1)c(=O)c(C(=O)O)cn2CC(O)Cn1cnc([N+](=O)[O-])c1 (stereo not drawn),64,8,4,16,1,8,16,0.5,1,4,32,256,> 83,4,–,–,–,–
Cc1ncc([N+](=O)[O-])n1CC(O)Cn1cc(C(=O)O)c(=O)c2ccc(C(F)(F)F)cc21 (stereo not drawn),64,1,8,64,4,1,0.5,4,4,64,4,512,> 83,0.5,-0.25,5.6,790,"Kb [15]: 5.15 ×10⁴ L/mol; cytotoxicity at 24 h, 16 ug/ml [16]: 6.7%; Activity [17]: Dose-dependent effect; cytotoxicity at 24 h, 128 ug/ml [18]: 17.5%; Ratio [19]: 1.51; Kb [20]: 5.63 ×10⁴ L/mol; Ratio [22]: 0.91; cytotoxicity at 24 h, 32 ug/ml [23]: 10.3%; cytotoxicity at 24 h, 64 ug/ml [24]: 15.2%; Ratio [25]: 1.02; cytotoxicity at 24 h, 8 ug/ml [26]: 3.6%; Kb [27]: 3.42 ×10⁴ L/mol; Ratio [28]: 1.43; Kb [31]: 3.61 ×10⁴ L/mol; Kb [32]: 5.07 ×10⁴ L/mol"
Cc1ncc([N+](=O)[O-])n1CC(O)Cn1cc(C(=O)O)c(=O)c2cc(F)cc(F)c21 (stereo not drawn),128,2,16,32,4,2,4,16,2,64,16,512,–,4,-0.21,5.33,570,–
CCOC(=O)c1cn(CC2CO2)c2c(Cl)cc(Cl)cc2c1=O (racemic),1,–,2,–,2,–,–,–,–,–,–,512,–,–,–,–,–,MIC [33]: 512 µg/mL
Cc1ncc([N+](=O)[O-])n1CC(O)Cn1cc(C(=O)O)c(=O)c2cc(F)ccc21 (stereo not drawn),256,2,32,128,16,2,8,8,4,64,8,512,–,1,-0.13,5.18,380,–
